Measurements taken from ChEMBL document CHEMBL2346557 (Bioorg Med Chem, 2013).
Values after ≈ are worked out from the molar mass of the structure shown.

Key:
[1] = system: Salmonella typhimurium; test: Genotoxicity in Salmonella typhimurium by Ames test; type: toxicity, organism-based; conditions: salmonella enterica subsp. enterica serovar typhimurium
[2] = biological target: Cytochrome P450 3A4 (Homo sapiens, UniProt P08684); test: Inhibition of CYP3A4 (unknown origin); type: ADME
[3] = system: Caco-2; test: Apparent permeability from apical to basolateral side of human Caco2 cells; type: ADME, cell-based
In short: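 Caco-2 monolayer permeability measured in the apical-to-basolateral direction and reported as Papp (10−6 cm/s); the efflux ratio was also determined.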

[4] = biological target: Cytochrome P450 2D6 (Homo sapiens, UniProt P10635); test: Inhibition of CYP2D6 (unknown origin); type: ADME
Cytochrome P450 2D6, sequence (P10635 whole entry): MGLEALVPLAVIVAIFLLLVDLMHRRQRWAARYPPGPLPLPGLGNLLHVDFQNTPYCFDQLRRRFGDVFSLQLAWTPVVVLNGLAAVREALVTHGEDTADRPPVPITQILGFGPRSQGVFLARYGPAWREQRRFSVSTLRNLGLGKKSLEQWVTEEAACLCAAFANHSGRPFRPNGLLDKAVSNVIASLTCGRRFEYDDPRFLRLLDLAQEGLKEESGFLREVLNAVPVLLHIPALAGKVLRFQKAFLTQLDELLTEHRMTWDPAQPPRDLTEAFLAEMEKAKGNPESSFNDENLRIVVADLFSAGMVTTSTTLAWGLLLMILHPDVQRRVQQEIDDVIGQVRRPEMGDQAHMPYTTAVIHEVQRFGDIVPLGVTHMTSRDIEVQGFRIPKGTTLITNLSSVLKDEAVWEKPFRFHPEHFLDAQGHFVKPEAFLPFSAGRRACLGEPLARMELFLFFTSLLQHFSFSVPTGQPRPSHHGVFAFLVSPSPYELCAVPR

[5] = Solubility of the compound; type: physicochemical
[6] = system: Canis familiaris; test: Oral bioavailability in beagle dog at 30 mg/kg; type: ADME, organism-based, Canis lupus familiaris; conditions: in vivo
In short: (§1)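 Beagles (n = 3) were given an oral emulsion in 30% Labrafil. Blood was collected at 0, 5, 15 and 30 min and at 1, 2, 4, 8 and 24 h. Bioavailability was derived relative to IV dosing.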

[7] = Tmax in Sprague-Dawley rat at 50 mg/kg, po; type: ADME, organism-based; set-up: dose 50 mg/kg, route oral; conditions: in vivo
In short: (§2)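 Sprague–Dawley rats (n = 3) were dosed orally with an emulsion in 30% Labrafil. Blood was sampled from 0 to 24 h (0, 5, 15, 30 min; 1, 2, 4, 8, 24 h). Bioavailability was derived against the IV arm.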

[8] = system: Rattus norvegicus; test: Total unbound Cmax in Sprague-Dawley rat at 50 mg/kg, po; type: ADME, organism-based; set-up: dose 50 mg/kg, route oral; conditions: in vivo; in short: as §2
[9] = Clearance in beagle dog at 10 mg/kg, iv; type: ADME, organism-based, Canis lupus familiaris; set-up: dose 10 mg/kg, route intravenous; conditions: in vivo
[10] = Clearance in Sprague-Dawley rat at 10 mg/kg, iv; type: ADME, organism-based; set-up: dose 10 mg/kg, route intravenous; conditions: in vivo
[11] = Terminal half life in beagle dog at 10 mg/kg, iv; type: ADME, organism-based, Canis lupus familiaris; set-up: dose 10 mg/kg, route intravenous; conditions: in vivo, read-out: beta t1/2 (converted)
[12] = Terminal half life in beagle dog at 30 mg/kg, po; type: ADME, organism-based, Canis lupus familiaris; set-up: dose 30 mg/kg, route oral; conditions: in vivo, read-out: beta t1/2 (converted); in short: as §1
[13] = Metabolic stability in mouse liver microsomes assessed as compound remaining at 2 uM measured at 1 hr; type: ADME, Microsome; conditions: read-out: Stability
In short: (§3)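 Liver microsomes (human, or male monkey, dog, rat or mouse) at 0.5 mg/mL final with 2 µM compound, 5 mM MgCl2 and 5 mM PBS. The reaction was started with 1 mM NADPH and run at 37 °C. Verapamil was the positive control; water replaced NADPH in the negative control. Read-out was percent parent remaining at 1 h.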

[14] = Metabolic stability in rat liver microsomes assessed as compound ramaining at 2 uM measured at 1 hr; type: ADME, Microsome; conditions: read-out: Stability
In short: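 Rat liver microsomes at 0.5 mg/mL final, with 5 mM MgCl2 and 5 mM PBS. The reaction was started with 1 mM NADPH final and run at 37 °C. The negative control used water in place of NADPH; verapamil was the positive control. Read-out was % parent remaining at 1 h.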

[15] = Metabolic stability in monkey liver microsomes assessed as compound remaining at 2 uM measured at 1 hr; type: ADME, Macaca mulatta, Microsome; conditions: rhesus monkey, read-out: Stability; in short: as §3
[16] = Metabolic stability in dog liver microsomes assessed as compound remaining at 2 uM measured at 1 hr; type: ADME, Canis lupus familiaris, Microsome; conditions: read-out: Stability; in short: as §3
[17] = Metabolic stability in human liver microsomes assessed as compound remaining at 2 uM measured at 1 hr; type: ADME, Microsome; conditions: read-out: Stability; in short: as §3
[18] = system: Mus musculus; test: Total unbound AUC (0 to infinity) in CD1 mouse at 50 mg/kg, po; type: ADME, organism-based; set-up: dose 50 mg/kg, route oral; conditions: in vivo
[19] = AUClast in CD1 mouse at 10 mg/kg, iv; type: ADME, organism-based; set-up: time 0 - last, dose 10 mg/kg, route intravenous; conditions: plasma
In short: (§4)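 CD1 mice (n = 3 per compound) given 10 mg/kg as a single tail-vein injection in a pH 7.0 solution of 10% ethanol plus PEG400 (some compounds also with 10% DMSO). Blood was sampled at 0, 5, 15 and 30 min and 1, 2, 4, 8 and 24 h. Parameters were derived from the plasma concentration–time profiles.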

[20] = system: Mus musculus; test: Total unbound Cmax in CD1 mouse at 10 mg/kg, iv; type: ADME, organism-based; set-up: dose 10 mg/kg, route intravenous; conditions: in vivo
[21] = Tmax in CD1 mouse at 50 mg/kg, po; type: ADME, organism-based; set-up: dose 50 mg/kg, route oral; conditions: in vivo
In short: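 CD1 mice (n = 3 per compound) were dosed orally at 50 mg/kg as an aqueous emulsion in 30% Labrafil. Blood was drawn at 0, 5, 15 and 30 min and 1, 2, 4, 8 and 24 h. Bioavailability and other parameters were calculated from the plasma profiles and compared against the intravenous arm.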

[22] = Tmax in CD1 mouse at 10 mg/kg, iv; type: ADME, organism-based; set-up: dose 10 mg/kg, route intravenous; conditions: in vivo; in short: as §4
[23] = Clearance in CD1 mouse at 10 mg/kg, iv; type: ADME, organism-based; set-up: dose 10 mg/kg, route intravenous; conditions: in vivo; in short: as §4
[24] = biological target: T1, Glucocorticoid receptor (Mus musculus) (UniProt P06537); test: Induction of glucocorticoid receptor nuclear translocation in mouse C2C12 cells at 1 x 10^-5 to 1.69 x 10^-10 M by chemiluminescence assay relative to control; type: cell-based
T1 sequence (whole entry): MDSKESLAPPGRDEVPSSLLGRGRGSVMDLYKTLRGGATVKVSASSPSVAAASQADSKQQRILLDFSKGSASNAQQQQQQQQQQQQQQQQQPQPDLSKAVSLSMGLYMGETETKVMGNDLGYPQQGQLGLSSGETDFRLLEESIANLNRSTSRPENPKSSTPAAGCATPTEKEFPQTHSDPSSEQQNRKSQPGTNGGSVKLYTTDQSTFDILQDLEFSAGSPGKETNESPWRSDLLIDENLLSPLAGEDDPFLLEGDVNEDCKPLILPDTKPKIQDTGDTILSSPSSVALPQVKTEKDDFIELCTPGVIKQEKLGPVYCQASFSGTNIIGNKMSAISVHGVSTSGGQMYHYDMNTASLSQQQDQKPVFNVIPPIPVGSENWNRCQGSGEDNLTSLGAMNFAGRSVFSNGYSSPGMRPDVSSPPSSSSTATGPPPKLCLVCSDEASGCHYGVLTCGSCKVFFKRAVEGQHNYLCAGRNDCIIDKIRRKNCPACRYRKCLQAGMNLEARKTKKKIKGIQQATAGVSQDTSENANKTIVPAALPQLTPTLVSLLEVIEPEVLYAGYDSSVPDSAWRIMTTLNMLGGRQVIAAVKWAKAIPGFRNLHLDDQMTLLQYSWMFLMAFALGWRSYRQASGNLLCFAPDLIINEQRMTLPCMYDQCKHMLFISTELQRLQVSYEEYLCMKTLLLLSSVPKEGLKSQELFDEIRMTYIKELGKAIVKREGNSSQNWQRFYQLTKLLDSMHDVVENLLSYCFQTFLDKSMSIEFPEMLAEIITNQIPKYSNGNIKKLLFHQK
In short: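 GR nuclear translocation measured by DiscoveRx in PathHunter cells using enzyme-fragment complementation. ProLink-tagged GR recruits a nuclear steroid receptor co-activator peptide fused to the enzyme acceptor, giving a chemiluminescent signal.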

[25] = Mean residence time in CD1 mouse at 10 mg/kg, iv; type: ADME, organism-based; set-up: dose 10 mg/kg, route intravenous; conditions: in vivo; in short: as §4
[26] = system: Rattus norvegicus; test: Total unbound AUC (0 to infinity) in Sprague-Dawley rat at 10 mg/kg, iv; type: ADME, organism-based; set-up: dose 10 mg/kg, route intravenous; conditions: in vivo

Cytochrome P450 3A4, sequence (P08684 whole entry): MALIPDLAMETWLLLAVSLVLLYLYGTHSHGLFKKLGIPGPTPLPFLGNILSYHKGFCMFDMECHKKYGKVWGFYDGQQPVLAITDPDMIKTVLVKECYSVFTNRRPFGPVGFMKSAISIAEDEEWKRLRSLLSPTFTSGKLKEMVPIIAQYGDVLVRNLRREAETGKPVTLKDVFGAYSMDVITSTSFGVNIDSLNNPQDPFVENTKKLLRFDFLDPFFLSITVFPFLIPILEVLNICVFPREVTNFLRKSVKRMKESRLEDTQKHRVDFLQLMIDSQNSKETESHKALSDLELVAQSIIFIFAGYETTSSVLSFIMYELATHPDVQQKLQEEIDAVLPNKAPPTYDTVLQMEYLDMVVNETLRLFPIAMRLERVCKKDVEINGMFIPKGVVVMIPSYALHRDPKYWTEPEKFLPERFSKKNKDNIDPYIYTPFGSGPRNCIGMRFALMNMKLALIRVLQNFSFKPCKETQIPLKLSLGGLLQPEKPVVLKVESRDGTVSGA

For `C[C@@H]1C[C@H]2[C@@H]3CCC4=CC(=O)C=C[C@]4(C)C3=CC[C@]2(C)[C@@]1(O)C(=O)CO` [VAMOROLONE], the Activity [1] was “Non-toxic”, the IC50 [2] was over 50 µM and the Papp [3] was 11.2 ×10⁻⁶ cm/s. The IC50 [4] was over 50 µM, the solubility [5] was 187 µM (≈ 66.7 µg/mL) and the F [6] was 53.2%. It also gave a Tmax [7] of 4 h, a fCmax [8] of 2543 ng/mL and a clearance [9] of 24.7 mL/min/kg. It also gave a clearance [10] of 20.2 mL/min/kg, a half-life [11] of 5.42 h and a half-life [12] of 2.25 h. It also gave a remaining at 1 h, 2 µM [13] of 88.8%, a remaining at 1 h, 2 µM [14] of 35.4% and a remaining at 1 h, 2 µM [15] of 100%. It also gave a remaining at 1 h, 2 µM [16] of 92.5%, a remaining at 1 h, 2 µM [17] of 82% and a fAUC [18] of 32932 ng·h/mL. The AUC(0-t) [19] was 8840 ng·h/mL, the fCmax [20] was 11167 ng/mL and the Tmax [21] was 2 h. For the same compound, the Tmax [22] was 5 min, the clearance [23] was 18.8 mL/min/kg and the Activity [24] was 80.4%. It also gave an MRT [25] of 0.667 h and a fAUC [26] of 8339 ng·h/mL.
